From ChEMBL document CHEMBL3098105, “7,7'-Diazaindirubin--a small molecule inhibitor of casein kinase 2 in vitro and in cells” (Bioorg Med Chem, 2014)
Calls of active or inactive are those of the source. The rule behind the calls is not given here.

Key:
CAKI-1 = assay: Antiproliferative activity against human CAKI-1 cells after 3 days by sulforhodamine B assay; format: functional; conditions: CAKI-1, 72 h
In short: (§1)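 Tested in the NCI 60 cell line panel. GI50 is the concentration giving 50% inhibition of cell growth, and values are the mean of two series of tests.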

[1] = target: Insulin receptor (Homo sapiens) (UniProt P06213); assay: Inhibition of human IR assessed as residual activity at 1 uM relative to control
[2] = target: Serine/threonine-protein kinase pim-3 (Homo sapiens) (UniProt Q86V86); assay: Inhibition of human Pim-3 assessed as residual activity at 1 uM relative to control
[3] = target: Interleukin-1 receptor-associated kinase 1 (Homo sapiens) (UniProt P51617); assay: Inhibition of human IRAK1 assessed as residual activity at 1 uM relative to control
[4] = target: Serine/threonine-protein kinase TAO2 (Homo sapiens) (UniProt Q9UL54); assay: Inhibition of human TAO2 assessed as residual activity at 1 uM relative to control
[5] = target: Ribosomal protein S6 kinase alpha-5 (Homo sapiens) (UniProt O75582); assay: Inhibition of human MSK1 assessed as residual activity at 1 uM relative to control
[6] = target: Serine/threonine-protein kinase MRCK alpha (Homo sapiens) (UniProt Q5VT25); assay: Inhibition of human MRCKalpha assessed as residual activity at 1 uM relative to control
[7] = target: T1, Casein kinase II (Homo sapiens) (UniProt P67870+P68400+P19784); assay: Inhibition of human CK2 assessed as residual activity at 1 uM relative to control; format: protein-complex assay
SK-MEL-28 = assay: Antiproliferative activity against human SK-MEL-28 cells after 3 days by sulforhodamine B assay; format: functional; conditions: SK-MEL-28, 72 h; in short: as §1
[8] = target: Tyrosine-protein kinase TXK (Homo sapiens) (UniProt P42681); assay: Inhibition of human Txk assessed as residual activity at 1 uM relative to control
[9] = target: Mitogen-activated protein kinase 12 (Homo sapiens) (UniProt P53778); assay: Inhibition of human SAPK3 assessed as residual activity at 1 uM relative to control
Chain of Mitogen-activated protein kinase 12 (Homo sapiens) (P53778 whole entry): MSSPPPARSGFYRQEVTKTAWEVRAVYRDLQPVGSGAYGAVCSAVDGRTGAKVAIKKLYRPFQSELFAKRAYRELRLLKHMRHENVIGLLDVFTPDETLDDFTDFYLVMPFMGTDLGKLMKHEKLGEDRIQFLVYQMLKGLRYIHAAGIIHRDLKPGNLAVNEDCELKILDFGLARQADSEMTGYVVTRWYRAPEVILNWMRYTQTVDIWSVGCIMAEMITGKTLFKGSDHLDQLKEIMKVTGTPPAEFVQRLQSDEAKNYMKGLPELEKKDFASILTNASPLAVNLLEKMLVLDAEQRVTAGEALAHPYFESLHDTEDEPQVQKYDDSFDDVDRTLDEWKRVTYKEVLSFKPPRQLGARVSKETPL

SNB-19 = assay: Antiproliferative activity against human SNB19 cells after 3 days by sulforhodamine B assay; format: functional; conditions: SNB-19, 72 h
[10] = target: T2, Cyclin-dependent kinase 5/CDK5 activator 1 (Homo sapiens) (UniProt Q00535+Q15078); assay: Inhibition of CDK5/p35NCK (unknown origin) assessed as residual activity at 1 uM relative to control; format: protein-complex assay
T2 sequence (Q00535 whole entry): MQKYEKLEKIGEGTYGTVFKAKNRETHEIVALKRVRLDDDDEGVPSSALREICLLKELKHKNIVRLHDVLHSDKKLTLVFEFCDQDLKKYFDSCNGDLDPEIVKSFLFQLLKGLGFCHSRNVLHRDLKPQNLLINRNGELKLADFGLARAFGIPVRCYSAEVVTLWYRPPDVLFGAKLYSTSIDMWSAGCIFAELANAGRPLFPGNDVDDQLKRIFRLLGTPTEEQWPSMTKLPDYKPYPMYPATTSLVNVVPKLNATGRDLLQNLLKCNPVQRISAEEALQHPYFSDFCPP
T2 sequence (Q15078 99-307 partner limits assumed): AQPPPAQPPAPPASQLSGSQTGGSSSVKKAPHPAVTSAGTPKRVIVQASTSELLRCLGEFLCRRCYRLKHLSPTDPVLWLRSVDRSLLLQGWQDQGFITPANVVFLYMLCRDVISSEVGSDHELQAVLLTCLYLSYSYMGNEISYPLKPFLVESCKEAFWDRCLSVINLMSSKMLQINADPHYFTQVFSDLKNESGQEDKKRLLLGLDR

[11] = target: Protein kinase C epsilon type (Homo sapiens) (UniProt Q02156); assay: Inhibition of human PKCepsilon assessed as residual activity at 1 uM relative to control
[12] = target: Mitogen-activated protein kinase 13 (Homo sapiens) (UniProt O15264); assay: Inhibition of human SAPK4 assessed as residual activity at 1 uM relative to control
Chain of Mitogen-activated protein kinase 13 (Homo sapiens) (O15264 whole entry): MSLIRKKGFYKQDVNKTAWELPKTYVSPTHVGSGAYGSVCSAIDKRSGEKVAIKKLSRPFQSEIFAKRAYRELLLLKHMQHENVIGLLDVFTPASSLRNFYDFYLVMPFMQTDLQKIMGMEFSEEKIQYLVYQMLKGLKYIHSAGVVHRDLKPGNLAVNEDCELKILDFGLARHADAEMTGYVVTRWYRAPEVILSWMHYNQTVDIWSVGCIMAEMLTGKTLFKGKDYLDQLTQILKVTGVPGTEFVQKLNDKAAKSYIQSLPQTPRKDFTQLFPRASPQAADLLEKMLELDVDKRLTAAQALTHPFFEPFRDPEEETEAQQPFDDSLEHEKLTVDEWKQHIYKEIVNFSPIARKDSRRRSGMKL

[13] = target: Rhodopsin kinase GRK7 (Homo sapiens) (UniProt Q8WTQ7); assay: Inhibition of human GRK7 assessed as residual activity at 1 uM relative to control
NCI-H460 = assay: Antiproliferative activity against human NCI-H460 cells after 3 days by sulforhodamine B assay; format: functional; conditions: NCI-H460, 72 h; in short: as §1
[14] = target: T2, Cyclin-dependent kinase 5/CDK5 activator 1 (Homo sapiens); assay: Inhibition of human CDK5/p35 assessed as residual activity at 1 uM relative to control; format: protein-complex assay
[15] = target: Receptor-type tyrosine-protein kinase FLT3 (Homo sapiens) (UniProt P36888); assay: Inhibition of FLT3 (unknown origin) assessed as residual activity at 1 uM relative to control
Chain of Receptor-type tyrosine-protein kinase FLT3 (Homo sapiens) (P36888 whole entry): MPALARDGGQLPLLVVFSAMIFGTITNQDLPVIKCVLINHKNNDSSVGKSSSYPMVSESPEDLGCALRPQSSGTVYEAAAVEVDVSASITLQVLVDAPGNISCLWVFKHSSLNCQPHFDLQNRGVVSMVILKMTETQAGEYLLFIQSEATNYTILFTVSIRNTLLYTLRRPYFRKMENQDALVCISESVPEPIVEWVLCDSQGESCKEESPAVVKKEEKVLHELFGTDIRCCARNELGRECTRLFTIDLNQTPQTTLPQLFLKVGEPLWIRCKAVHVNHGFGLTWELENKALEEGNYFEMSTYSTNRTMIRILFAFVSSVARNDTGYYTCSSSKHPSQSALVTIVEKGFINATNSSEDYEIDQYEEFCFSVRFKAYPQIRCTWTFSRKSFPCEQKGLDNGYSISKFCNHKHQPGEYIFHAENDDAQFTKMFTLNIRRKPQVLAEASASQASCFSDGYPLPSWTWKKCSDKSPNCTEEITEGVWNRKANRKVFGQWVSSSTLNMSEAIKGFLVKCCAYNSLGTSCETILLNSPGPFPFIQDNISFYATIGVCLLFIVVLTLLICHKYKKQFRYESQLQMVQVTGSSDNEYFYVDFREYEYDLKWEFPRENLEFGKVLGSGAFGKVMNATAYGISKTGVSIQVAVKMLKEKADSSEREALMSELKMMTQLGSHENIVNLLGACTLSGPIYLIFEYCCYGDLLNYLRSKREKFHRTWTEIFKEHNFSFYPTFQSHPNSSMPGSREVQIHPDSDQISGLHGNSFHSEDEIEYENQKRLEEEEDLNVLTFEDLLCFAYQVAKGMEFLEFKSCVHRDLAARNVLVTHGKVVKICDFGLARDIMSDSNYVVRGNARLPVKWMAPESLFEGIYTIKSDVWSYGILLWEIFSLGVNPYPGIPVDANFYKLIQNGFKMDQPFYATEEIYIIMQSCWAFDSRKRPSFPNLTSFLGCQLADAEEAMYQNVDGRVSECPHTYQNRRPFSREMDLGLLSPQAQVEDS

[16] = target: Rho-associated protein kinase 1 (Homo sapiens) (UniProt Q13464); assay: Inhibition of human ROCK-1 assessed as residual activity at 1 uM relative to control
MOLT-4 = assay: Antiproliferative activity against human MOLT4 cells after 3 days by sulforhodamine B assay; format: functional; conditions: MOLT-4, 72 h; in short: as §1
[17] = target: Ephrin type-B receptor 3 (Homo sapiens) (UniProt P54753); assay: Inhibition of human EphB3 assessed as residual activity at 1 uM relative to control
Chain of Ephrin type-B receptor 3 (Homo sapiens) (P54753 whole entry): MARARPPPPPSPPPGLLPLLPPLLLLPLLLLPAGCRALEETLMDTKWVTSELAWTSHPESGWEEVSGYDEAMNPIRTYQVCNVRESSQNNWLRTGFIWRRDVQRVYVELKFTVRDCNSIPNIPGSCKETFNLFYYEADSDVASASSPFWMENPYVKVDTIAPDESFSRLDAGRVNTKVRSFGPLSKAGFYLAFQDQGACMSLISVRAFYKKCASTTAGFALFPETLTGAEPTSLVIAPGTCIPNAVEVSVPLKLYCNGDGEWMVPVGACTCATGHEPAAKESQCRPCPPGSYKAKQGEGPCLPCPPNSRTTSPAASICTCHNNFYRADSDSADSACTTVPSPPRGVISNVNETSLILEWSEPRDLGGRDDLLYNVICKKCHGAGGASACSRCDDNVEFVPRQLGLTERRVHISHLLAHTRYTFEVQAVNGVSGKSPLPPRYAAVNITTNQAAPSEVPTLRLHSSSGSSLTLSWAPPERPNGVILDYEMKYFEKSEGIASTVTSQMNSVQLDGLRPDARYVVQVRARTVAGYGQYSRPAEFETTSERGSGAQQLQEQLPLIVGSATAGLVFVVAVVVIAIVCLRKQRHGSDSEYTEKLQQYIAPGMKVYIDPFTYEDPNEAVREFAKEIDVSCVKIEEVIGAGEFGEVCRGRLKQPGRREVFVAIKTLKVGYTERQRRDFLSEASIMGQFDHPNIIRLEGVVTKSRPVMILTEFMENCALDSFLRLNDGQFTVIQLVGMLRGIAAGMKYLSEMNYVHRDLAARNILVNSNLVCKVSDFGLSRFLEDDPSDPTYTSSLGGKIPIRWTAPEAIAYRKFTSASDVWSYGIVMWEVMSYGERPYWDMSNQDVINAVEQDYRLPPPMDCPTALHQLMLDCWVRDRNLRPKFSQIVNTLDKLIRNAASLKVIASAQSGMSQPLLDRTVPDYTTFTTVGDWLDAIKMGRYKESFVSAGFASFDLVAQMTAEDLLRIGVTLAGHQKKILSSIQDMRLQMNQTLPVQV

[18] = target: T1, Casein kinase II (Homo sapiens); assay: Inhibition of CK2 in human MCF7 cells assessed as reduction of Akt phosphorylation at S473 at 0.25 to 8 uM after 2 hrs by Western blot analysis; format: cell-based
In short: (§2)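 Cells were lysed in urea lysis buffer (6 M urea, NaF, Na3VO4, protease inhibitors). 20–40 µg protein was run on 10% SDS-PAGE and detected by ECL. Primary antibodies (pAkt S473, PARP, β-actin loading control) were used at 1:1000 overnight at 4 °C. DMSO was the vehicle control. For the pAkt blots, cells were treated for 2 h with Ly294002 as positive control.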

[19] = target: Serine/threonine-protein kinase N2 (Homo sapiens) (UniProt Q16513); assay: Inhibition of human PRK2 assessed as residual activity at 1 uM relative to control
SR = assay: Antiproliferative activity against human SR cells after 3 days by sulforhodamine B assay; format: functional; conditions: 72 h
[20] = target: Serine/threonine-protein kinase Sgk3 (Homo sapiens) (UniProt Q96BR1); assay: Inhibition of human SGK3 assessed as residual activity at 1 uM relative to control
[21] = target: Serine/threonine-protein kinase tousled-like 2 (Homo sapiens) (UniProt Q86UE8); assay: Inhibition of human TLK2 assessed as residual activity at 1 uM relative to control
[22] = target: Protein kinase C beta type (Homo sapiens) (UniProt P05771); assay: Inhibition of human PKCbeta2 assessed as residual activity at 1 uM relative to control
Chain of Protein kinase C beta type (Homo sapiens) (P05771 2-671 limits assumed): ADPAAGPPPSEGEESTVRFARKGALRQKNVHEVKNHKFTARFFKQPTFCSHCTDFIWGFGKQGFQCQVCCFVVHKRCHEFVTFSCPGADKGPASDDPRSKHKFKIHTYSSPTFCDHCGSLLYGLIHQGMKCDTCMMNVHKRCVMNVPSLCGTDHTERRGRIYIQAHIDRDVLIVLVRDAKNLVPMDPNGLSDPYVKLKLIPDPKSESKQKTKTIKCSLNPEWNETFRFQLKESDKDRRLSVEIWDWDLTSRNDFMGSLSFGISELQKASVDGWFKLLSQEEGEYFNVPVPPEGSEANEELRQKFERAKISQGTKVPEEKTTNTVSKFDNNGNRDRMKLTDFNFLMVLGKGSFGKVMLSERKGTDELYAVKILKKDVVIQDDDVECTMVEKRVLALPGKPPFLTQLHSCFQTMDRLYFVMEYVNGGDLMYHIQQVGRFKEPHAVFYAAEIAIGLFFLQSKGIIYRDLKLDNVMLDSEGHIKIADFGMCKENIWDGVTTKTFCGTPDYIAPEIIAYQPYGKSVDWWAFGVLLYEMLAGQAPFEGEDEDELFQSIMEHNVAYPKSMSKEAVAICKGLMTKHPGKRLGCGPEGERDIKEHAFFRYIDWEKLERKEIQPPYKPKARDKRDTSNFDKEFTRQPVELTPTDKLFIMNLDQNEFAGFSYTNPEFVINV

[23] = target: T1, Casein kinase II (Homo sapiens); assay: Inhibition of CK2 in human HEK293 cells assessed as reduction of Akt phosphorylation at S473 at 0.25 to 8 uM after 2 hrs by Western blot analysis; format: cell-based; in short: as §2
[24] = target: Calcium/calmodulin-dependent protein kinase type II subunit delta (Homo sapiens) (UniProt Q13557); assay: Inhibition of human CaMK2delta assessed as residual activity at 1 uM relative to control
KM12 = assay: Antiproliferative activity against human KM12 cells after 3 days by sulforhodamine B assay; format: functional; conditions: KM12, 72 h; in short: as §1
[25] = target: Tyrosine-protein kinase Yes (Homo sapiens) (UniProt P07947); assay: Inhibition of human Yes assessed as residual activity at 1 uM relative to control
[26] = target: Vascular endothelial growth factor receptor 1 (Homo sapiens) (UniProt P17948); assay: Inhibition of human Flt1 assessed as residual activity at 1 uM relative to control
[27] = target: Testis-specific serine/threonine-protein kinase 2 (Homo sapiens) (UniProt Q96PF2); assay: Inhibition of human TSSK2 assessed as residual activity at 1 uM relative to control
[28] = target: Eukaryotic elongation factor 2 kinase (Homo sapiens) (UniProt O00418); assay: Inhibition of human eEF-2K assessed as residual activity at 1 uM relative to control
[29] = target: Ribosomal protein S6 kinase alpha-3 (Homo sapiens) (UniProt P51812); assay: Inhibition of human Rsk2 assessed as residual activity at 1 uM relative to control
Chain of Ribosomal protein S6 kinase alpha-3 (Homo sapiens) (P51812 whole entry): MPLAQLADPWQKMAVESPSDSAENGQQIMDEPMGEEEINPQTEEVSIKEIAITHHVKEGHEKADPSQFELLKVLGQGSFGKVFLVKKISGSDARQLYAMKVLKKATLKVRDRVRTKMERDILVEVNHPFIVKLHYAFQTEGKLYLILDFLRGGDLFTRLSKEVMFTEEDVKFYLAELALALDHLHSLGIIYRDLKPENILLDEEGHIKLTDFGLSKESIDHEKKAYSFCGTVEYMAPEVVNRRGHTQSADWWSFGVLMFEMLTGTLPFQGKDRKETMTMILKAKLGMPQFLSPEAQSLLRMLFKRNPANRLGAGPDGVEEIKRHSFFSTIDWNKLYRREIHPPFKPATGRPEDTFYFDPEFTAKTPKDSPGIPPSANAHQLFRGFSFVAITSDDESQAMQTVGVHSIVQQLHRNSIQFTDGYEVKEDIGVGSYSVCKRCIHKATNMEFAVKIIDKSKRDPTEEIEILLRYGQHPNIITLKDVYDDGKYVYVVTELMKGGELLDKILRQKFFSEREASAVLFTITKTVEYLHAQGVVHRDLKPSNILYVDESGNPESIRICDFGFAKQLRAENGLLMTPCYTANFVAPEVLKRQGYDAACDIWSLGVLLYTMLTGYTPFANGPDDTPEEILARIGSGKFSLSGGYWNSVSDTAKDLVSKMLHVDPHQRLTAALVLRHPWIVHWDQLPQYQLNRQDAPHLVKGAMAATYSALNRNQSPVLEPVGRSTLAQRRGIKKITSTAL

[30] = target: Serine/threonine-protein kinase TBK1 (Homo sapiens) (UniProt Q9UHD2); assay: Inhibition of human TBK1 assessed as residual activity at 1 uM relative to control

## O=C1Nc2ncccc2/C1=C1/Nc2ncccc2C1=O
CAKI-1
  GI50: 1020 nM
[1]
  Activity: 98%
[2]
  Activity: 74%
[3]
  Activity: 89%
[4]
  Activity: 88%
[5]
  Activity: 93%
[6]
  Activity: 119%
[7]
  Activity: 49%
SK-MEL-28
  GI50: 2830 nM
[8]
  Activity: 126%
[9]
  Activity: 101%
SNB-19
  GI50: 517 nM
[10]
  Activity: 106%
[11]
  Activity: 87%
[12]
  Activity: 115%
[13]
  Activity: 96%
NCI-H460
  GI50: 307 nM
[14]
  Activity: 96%
[15]
  Activity: 79%
[16]
  Activity: 80%
MOLT-4
  GI50: 3320 nM
[17]
  Activity: 123%
[18]
  inhibition: Active
[19]
  Activity: 95%
SR
  GI50: 2730 nM
[20]
  Activity: 113%
[21]
  Activity: 103%
[22]
  Activity: 101%
[23]
  inhibition: Active
[24]
  Activity: 110%
KM12
  GI50: 387 nM
[25]
  Activity: 120%
[26]
  Activity: 96%
[27]
  Activity: 66%
[28]
  Activity: 94%
[29]
  Activity: 94%
[30]
  Activity: 120%
